Assay outcomes from PubChem BioAssay.
Sampled rows, rich in hits. Any-hit rate of the full collection: about 2.4%.
NR2E3 ag-1: NR2E3 (human) agonism; Q9Y5X4; GST-NR2E3/biotin-RetCOR TR-FRET, 1536-well; inhibition of corepressor binding, % at 4.78 µM; 0.12% of 320,000 active; AID 2300;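 active = percent inhibition above the cutoff of mean plus 3 SD of all tested compounds, set per screening campaign, cut at about 20% in these data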;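 also: 0% = DMSO wells and 100% = biotin wells as full block of FRET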
Target sequence (Q9Y5X4 whole entry, looked up): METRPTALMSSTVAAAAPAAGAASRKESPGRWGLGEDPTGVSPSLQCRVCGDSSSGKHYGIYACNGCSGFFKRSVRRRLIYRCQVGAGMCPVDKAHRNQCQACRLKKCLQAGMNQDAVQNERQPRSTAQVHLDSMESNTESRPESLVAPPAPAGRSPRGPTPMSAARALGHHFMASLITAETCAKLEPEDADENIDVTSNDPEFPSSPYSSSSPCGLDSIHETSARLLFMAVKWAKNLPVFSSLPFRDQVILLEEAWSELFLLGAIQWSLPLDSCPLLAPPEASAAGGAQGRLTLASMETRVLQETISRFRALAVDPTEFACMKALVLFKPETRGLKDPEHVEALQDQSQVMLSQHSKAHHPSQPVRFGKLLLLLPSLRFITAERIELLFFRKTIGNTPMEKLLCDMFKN
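Material: NR2E3–RetCOR corepressor complex / Amount: 1.35 nM GST-NR2E3 / Medium: Tris pH 7.5 / Compound: single nominal compound dose of 4.8 µM / Incubation: 5 h at 4 °C / Technique: TR-FRET, Eu(K)-anti-GST donor, streptavidin-D2 acceptor, ex 340, em 617/671 nm / Read-out basis: percent loss of FRET ratio relative to control wells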
aDG glyco act: alpha-DG glycosylation activation | AID 624168 | Pro5-aDG cells, alpha-DG glycosylation AlphaScreen (IIH6); 0% Pro5, 100% B10-LARGE cell signal | activation, % at 10 µM | 0.22% of 360,000 active;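 active = activation of at least 8% versus controls, or a plate z-score of at least 8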;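 also: Pro5 are CHO cells carrying HIG-tagged alpha-DG that lacks glycosylation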
697 NFkB inh: inhibitors of the PMA/ionomycin-induced NF-kB reporter in 697 B cells | 697 B-cell NF-kB luciferase reporter, 16 h | 0.33% of 330,000 active | AID 435022 | inhibition, % at 4 µM; in the data active = inhibition above about 35%
Jurkat NFkB inh: lowers PMA/ionomycin-induced NF-kB signal in Jurkat cells; PMA/ionomycin-induced NF-kB luciferase reporter, luminescence; inhibition, % at 4 µM; 0.53% of 330,000 active; in the data active = inhibition above about 50%
NR2E3 ag-2: human photoreceptor-specific nuclear receptor agonism; CHO-S Gal4-NCOR/VP16-NR2E3 two-hybrid, luciferase; inhibition of corepressor binding, % at 3.98 µM; 0.35% of 360,000 active;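 active = inhibition above the mean of all tested compounds plus 3 SD, cut at about 70% in these data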;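 also: 0% = DMSO with NR2E3 transfected cells and 100% = cells lacking NR2E3 construct; higher means lower luciferase signal from less NR2E3 corepressor binding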
MPTP inh: inhibitors of mitochondrial permeability transition pore | isolated mouse mitochondria, Ca2+ swelling absorbance, 30 min | inhibition, % at 10 µM | 1.4% of 360,000 active | AID 602449;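 active = inhibition of 50% or more, scaled per plate between neutral and stimulator controls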;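 also: 0% = DMSO wells given calcium and 100% = 1 mM EGTA wells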
NR2E3 ag confirm: NR2E3 agonism confirmed in two-hybrid assay | shares compounds with NR2E3 ag-2 | CHO-S mammalian two-hybrid NR2E3-NCOR, luciferase luminescence | inhibition, % at 3.98 µM | 51% of 2,300 active | AID 624378;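 active = average inhibition above a cutoff equal to the mean inhibition of all tested compounds plus one SD, cut at about 70% in these data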;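 also: 0% = DMSO in NR2E3 cells and 100% = DMSO in cells lacking NR2E3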
VP16 counter: reduces GAL4-VP16 reporter signal in NR2E3 counterscreen | inhibition, % at 3.98 µM | 29% of 2,300 active | CHO-S GAL4-VP16 luciferase reporter, luminescence | shares compounds with NR2E3 ag-2 | AID 624379;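 active = mean inhibition above a cutoff equal to the average over all tested compounds plus one standard deviation, cut at about 70% in these data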;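 also: luciferase from a UAS reporter driven by GAL4-VP16 transactivation; 0% = DMSO with VP16-transfected cells and 100% = DMSO with cells lacking VP16; higher means less reporter light so more repression of VP16 activity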
* hit, by the source's call.

For Cn1nnnc1Sc1ncnc2scc(-c3ccc(Br)cc3)c12 the results were aDG glyco act 0, 697 NFkB inh -79, Jurkat NFkB inh 6, NR2E3 ag-2 49, MPTP inh 1, NR2E3 ag confirm -25 and VP16 counter -22.
`Cc1cccc(C)c1OCc1cc(C(=O)N(Cc2c(C)nn(C)c2C)C2CC2)no1` gave NR2E3 ag-1 -3, aDG glyco act 3, 697 NFkB inh -58, Jurkat NFkB inh 20, NR2E3 ag-2 62, MPTP inh 4, NR2E3 ag confirm 61 and VP16 counter 58.
`Cc1ccc(S(=O)(=O)N(CC(=O)Nc2ccccc2C(=O)O)c2cccc(Cl)c2C)cc1` gave NR2E3 ag-1 0, aDG glyco act 0, 697 NFkB inh -28, Jurkat NFkB inh 5, NR2E3 ag-2 90*, MPTP inh 36, NR2E3 ag confirm 98* and VP16 counter 37.
`CCCC(CC)Sc1nc2c([nH]1)c(=S)n(C)c(=O)n2C` (stereo not given) gave aDG glyco act 0, NR2E3 ag-2 78*, MPTP inh 2, NR2E3 ag confirm 22 and VP16 counter -11.
`c1ccc(Nc2ncnc3sccc23)cc1` gave NR2E3 ag-1 -1, aDG glyco act 0, 697 NFkB inh 1, Jurkat NFkB inh 10, NR2E3 ag-2 -10 and MPTP inh -1.
CCCCCCCCCCCCN1[C@@H](CC(=O)O)c2cc(F)ccc2S1(=O)=O was read as NR2E3 ag-1 0, aDG glyco act 0, 697 NFkB inh 16, Jurkat NFkB inh 10, NR2E3 ag-2 95*, MPTP inh 3, NR2E3 ag confirm 94* and VP16 counter 40.
c1ccc2sc(SCSc3nc4ccccc4s3)nc2c1 was read as NR2E3 ag-1 -3, aDG glyco act 0, 697 NFkB inh 5, Jurkat NFkB inh -9, NR2E3 ag-2 -24 and MPTP inh 1.
Screening NNC(=S)NCCc1ccccc1 returned NR2E3 ag-1 -4, aDG glyco act 1, 697 NFkB inh 0, Jurkat NFkB inh -10, NR2E3 ag-2 66, MPTP inh 0, NR2E3 ag confirm -2 and VP16 counter -7.
`Cc1ccccc1NC(=O)c1cccc2nc3ccccc3nc12` gave NR2E3 ag-1 0, aDG glyco act 1, 697 NFkB inh -13, Jurkat NFkB inh 10, NR2E3 ag-2 80*, MPTP inh -3, NR2E3 ag confirm 96* and VP16 counter 67.
O=C(c1cc(S(=O)(=O)N2CCN(c3ccccc3)CC2)ccc1Cl)N1CCCCCCC1 was read as NR2E3 ag-1 3, aDG glyco act 1, 697 NFkB inh -2, Jurkat NFkB inh 17, NR2E3 ag-2 67, MPTP inh 1, NR2E3 ag confirm 79* and VP16 counter 48.
Screening CC(NC(=O)c1cc(S(=O)(=O)N(C)C)ccc1N1CCCC1)C1CC2CCC1C2 (stereo not given) returned NR2E3 ag-1 -2, aDG glyco act 0, 697 NFkB inh 10, Jurkat NFkB inh 4, NR2E3 ag-2 -23 and MPTP inh 3.
Screening COc1ccc(/C=N\NC(=O)c2ccccc2Br)cc1COc1c(F)c(F)cc(F)c1F returned NR2E3 ag-1 0, aDG glyco act 0, 697 NFkB inh -22, Jurkat NFkB inh 15, NR2E3 ag-2 49, MPTP inh 0, NR2E3 ag confirm 35 and VP16 counter 51.
CN(CC(=O)Nc1ccccc1Cl)C(=O)c1cccc(S(=O)(=O)N2CCN(c3ccccc3)CC2)c1 was read as aDG glyco act 2, NR2E3 ag-2 63, MPTP inh 30, NR2E3 ag confirm 82* and VP16 counter 63.
`O=[N+]([O-])c1ccc(NN=Cc2cccc(O)c2)nc1` gave aDG glyco act 0, NR2E3 ag-2 -104 and MPTP inh 1.
Cc1ccc(NC(=O)c2cccnc2)c([N+](=O)[O-])c1 was read as NR2E3 ag-1 5, aDG glyco act 0, 697 NFkB inh -21, Jurkat NFkB inh 16, NR2E3 ag-2 -14 and MPTP inh 1.
Screening CC(=O)N1CCc2c(sc(NC(=O)c3ccc([N+](=O)[O-])o3)c2C(N)=O)C1 returned aDG glyco act 0, NR2E3 ag-2 79*, MPTP inh 3, NR2E3 ag confirm 15 and VP16 counter 26.
COc1ccccc1-c1nc(C(=O)NCC2CCCO2)cc2c1[nH]c1ccccc12 (stereo not given) was read as NR2E3 ag-1 0, aDG glyco act 0, 697 NFkB inh 22, Jurkat NFkB inh -6, NR2E3 ag-2 -10 and MPTP inh 0.
`Cc1ccc(NS(=O)(=O)c2ccc(-n3cccn3)cc2)c(Br)c1` gave aDG glyco act 0, NR2E3 ag-2 49, MPTP inh 6, NR2E3 ag confirm 62 and VP16 counter 48.
CCOC(=O)C1CCCN(/C=C2\SC(=S)N(CC)C2=O)C1 (stereo not given) was read as NR2E3 ag-1 -1, aDG glyco act 0, 697 NFkB inh 12, Jurkat NFkB inh -7, NR2E3 ag-2 -7 and MPTP inh 2.
For COc1ccc(C(=O)NCCS(=O)(=O)N2CCC3(CC2)OCCO3)cc1 the results were NR2E3 ag-1 2, aDG glyco act 0, 697 NFkB inh 5, Jurkat NFkB inh 1, NR2E3 ag-2 5 and MPTP inh 0.
Cc1ccc(S(=O)(=O)NCc2ccccn2)c(C)c1C was read as NR2E3 ag-1 4, aDG glyco act 0, 697 NFkB inh -41, Jurkat NFkB inh -20, NR2E3 ag-2 0 and MPTP inh -1.
